Our source for the IC50 values is ChEMBL document CHEMBL1132442, “Preparation and characterization of novel trans-[PtCl(2)(amine)(isopropylamine)] compounds: cytotoxic activity and apoptosis induction in ras-transformed cells” (J Med Chem, 1999).

By IC50 is commonly meant the concentration that gives 50% inhibition.

One test relates to Jurkat. In words: Cytotoxicity against human acute T-cell leukemia cell line JURKAT (obtained by MTT assay). It is filed as functional, cell-based. The essentials: (§1)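 MTT survival assay: compounds added to cultured cells at final 0–200 μM, read 24 h later by absorbance at 520 nm. IC50 from plots of % survival versus concentration (μM). Quadruplicate experiments. Compound stocks 1 mg/mL in PBS, freshly prepared.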
On the technique in general: Tetrazolium dyes change colour on reduction, which living cells bring about.

For test [1], the system named is Vero. In words: Cytotoxicity against […] cell line VERO(obtained by MTT assay). The class given is functional, cell-based, Chlorocebus sabaeus. The essentials: as §1
The test system of another test is HeLa. Briefly: Cytotoxicity against human cervix epithelial carcinoma cell line HeLa (obtained by MTT assay). It is filed as functional, cell-based. The essentials: as §1
The test system of test [2] is PAM212. Briefly: Cytotoxicity against murine keratinocytes transformed with the H-ras oncogene Pam212-ras (cis-DDP resistant) (obtained by MTT assay). It is filed as functional, cell-based, Mus musculus. The essentials:
as §1

Test [3] has as its system PAM212. In words: Cytotoxicity against normal murine keratinocytes Pam212 (obtained by MTT assay). It is filed as functional, cell-based, Mus musculus. The essentials:
as §1

A further test has as its system HL-60. Briefly: Cytotoxicity against human promyelocytic leukemia cell line HL-60 (obtained by MTT assay). The class given is functional, cell-based. The essentials:
as §1

The subject of test [4] is Vero. Briefly: Cytotoxicity against […] cell line VERO (obtained by MTT assay). It is filed as functional, cell-based, Chlorocebus sabaeus. The essentials: as §1

On to CISPLATIN, for which the IC50 in the test on Jurkat is 7 µM; in the test with Vero [1], 50 µM; with HeLa, 38 µM; with PAM212 [2] it was 156 µM; with PAM212 [3], 114 µM; in the test with HL-60, 25 µM.
In the case of “Trans-[PtCl2(isopropylamine)(propylamine)]”, the IC50 with Jurkat is 5 µM; in the test on Vero [1], 52 µM; with HeLa it was 43 µM; in the test with PAM212 [2] it was 32 µM; in the test with PAM212 [3], 50 µM; in the test on HL-60 it was 20 µM.
Consider TRANSPLATIN, for which the IC50 is 22 µM in the test on Jurkat; 148 µM in the test with Vero [1]; 89 µM in the test on HeLa; 164 µM in the test on PAM212 [2]; 123 µM with PAM212 [3]; 50 µM with HL-60.
For the substance “Trans-[PtCl2(dimethylamine)isopropylamine)] (tdmaipa)”, the IC50 in the test with Jurkat worked out at 5 µM; in the test with HeLa, 32 µM; with PAM212 [2] it was 6 µM; with Vero [4], 47 µM; with PAM212 [3] it was 56 µM; in the test with HL-60, 17 µM.
With “Trans-[PtCl2(butylamine)(isopropylamine)]”, the IC50 worked out at 7 µM in the test with Jurkat; 46 µM with Vero [1]; 35 µM with HeLa; 21 µM in the test on PAM212 [2]; 71 µM with PAM212 [3]; 18 µM with HL-60.
